Consider 4 compounds from ChEMBL document CHEMBL1255375, “Mutational events in cefotaximase extended-spectrum beta-lactamases of the CTX-M-1 cluster involved in ceftazidime resistance” (2008).

In brackets after ≈: the same amount, converted by molar mass.

For assay [1], the system named is Escherichia coli. The assay is described as follows: Antimicrobial activity against Escherichia coli MI1443 harboring V27A, Q38R, D240G mutations in beta lactamase CTX-M-15 by broth microdilution method. It counts as functional.
Assay [2] has as its system Escherichia coli. The assay is described as follows: Antimicrobial activity against Escherichia coli MI1443 harboring N106S and P167S mutations in beta lactamase CTX-M-10 by E-test. It is filed as functional. Summed up: (§1)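 E-test MICs on E. coli MI1443 carrying artificial blaCTX-M derivatives. Each gene was cloned into pBGS18– at EcoRI/PstI, transformed into MI1443, selected with kanamycin 50 µg/ml, and sequenced to confirm the mutation. Agents: cefotaxime, ceftazidime, cefepime, cefuroxime, amoxicillin-clavulanate.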

In assay [3] the test system is Escherichia coli. The assay is described as follows: Antimicrobial activity against Escherichia coli MI1443 harboring V27A, Q38R, A77V mutations in beta lactamase CTX-M-3 by E-test. It is filed as functional. Summed up: (§2)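 MICs by E-test. Host is E. coli MI1443 carrying an artificial blaCTX-M derivative made by PCR and cloned into pBGS18- (EcoRI/PstI). Transformants were selected on kanamycin 50 µg/ml and the mutation was confirmed by sequencing. Agents tested: cefotaxime, ceftazidime, cefepime, cefuroxime and amoxicillin-clavulanate.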

Assay [4] relates to Escherichia coli. Description: Antimicrobial activity against Escherichia coli MI1443 harboring V27A and Q38R mutations in beta lactamase CTX-M-10 by E-test. It counts as functional. Summed up: as §1
Assay [5] deals with Escherichia coli. Description: Antimicrobial activity against Escherichia coli MI1443 harboring V27A, Q38R, N106S mutations in beta lactamase CTX-M-3 by E-test. It is filed as functional. An outline of the steps: as §2
Assay [6] concerns Escherichia coli. Description: Antimicrobial activity against Escherichia coli GB20 harboring P167S mutation in beta lactamase CTX-M-10 by broth microdilution method. It is filed as functional. Background: Dilution methods test growth across graded concentrations, often in twofold steps.
Assay [7] has as its system Escherichia coli. Description: Antimicrobial activity against Escherichia coli MI1443 harboring N106S and D240G mutations in beta lactamase CTX-M-10 by E-test. It counts as functional. An outline of the steps:
as §1

Assay [8] has as its system Escherichia coli. Description: Antimicrobial activity against Escherichia coli GB20 harboring V27A, Q38R, A77V, N114D, A140S, P167T, D288N mutations in beta lactamase CTX-M-1 by broth microdilution method. It counts as functional.
Assay [9] concerns Escherichia coli. The assay is described as follows: Antimicrobial activity against Escherichia coli MI1443 harboring V27A, Q38R, P167S and D240G mutations in beta lactamase CTX-M-3 by E-test. It is filed as functional. An outline of the steps: as §2
For assay [10], the system named is Escherichia coli. Description: Antimicrobial activity against Escherichia coli GB20 harboring D240G mutation in beta lactamase CTX-M-10 by broth microdilution method. It counts as functional.
The test system of assay [11] is Escherichia coli. The assay is described as follows: Antimicrobial activity against Escherichia coli GB20 harboring V27A, Q38R, P167S mutation in beta lactamase CTX-M-3 by broth microdilution method. It counts as functional.
In assay [12] the test system is Escherichia coli. Description: Antimicrobial activity against Escherichia coli GB20 harboring V27A, Q38R, A77V, N114D, A140S, D288N mutations in beta lactamase CTX-M-1 by broth microdilution method. It counts as functional.
In assay [13] the test system is Escherichia coli. The assay is described as follows: Antimicrobial activity against Escherichia coli MI1443 harboring V27A, Q38R, A77V, N114D, A140S, D240G, D288N mutations in beta lactamase CTX-M-32 by broth microdilution method. It is filed as functional.
Assay [14] concerns Escherichia coli. Description: Antimicrobial activity against Escherichia coli MI1443 harboring V27A, Q38R, N106S and P167S mutations in beta lactamase CTX-M-3 by E-test. It counts as functional. An outline of the steps:
as §2

The test system of assay [15] is Escherichia coli. Description: Antimicrobial activity against Escherichia coli MI1443 harboring A77V and D240G mutations in beta lactamase CTX-M-10 by E-test. It is filed as functional. Summed up: as §1
The subject of assay [16] is Escherichia coli. Description: Antimicrobial activity against Escherichia coli MI1443 harboring A77V mutation in beta lactamase CTX-M-10 by E-test. It is filed as functional. An outline of the steps: as §2
The test system of assay [17] is Escherichia coli. The assay is described as follows: Antimicrobial activity against Escherichia coli GB20 harboring V27A, Q38R, A77V, N114D, A140S, P167S, D288N mutations in beta lactamase CTX-M-1 by broth microdilution method. It is filed as functional.
Assay [18] has as its system Escherichia coli. The assay is described as follows: Antimicrobial activity against beta lactamase CTX-M-10 producing Escherichia coli MI1443 by broth microdilution.
Assay [19] deals with Escherichia coli. The assay is described as follows: Antimicrobial activity against Escherichia coli GB20 harboring V27A, Q38R, A77V, P167S mutation in beta lactamase CTX-M-3 by broth microdilution method. It counts as functional.
In assay [20] the test system is Escherichia coli. Description: Antimicrobial activity against beta lactamase CTX-M-10 producing Escherichia coli GB20 by broth microdilution method. It is filed as functional.
Assay [21] has as its system Escherichia coli. Description: Antimicrobial activity against Escherichia coli MI1443 harboring N106S mutation in beta lactamase CTX-M-10 by E-test. It counts as functional. An outline of the steps:
as §1

Assay [22] relates to Escherichia coli. The assay is described as follows: Antimicrobial activity against Escherichia coli MI1443 harboring P167S and D240G mutations in beta lactamase CTX-M-10 by E-test. It is filed as functional. Summed up:
as §2

The subject of assay [23] is Escherichia coli. The assay is described as follows: Antimicrobial activity against Escherichia coli GB20 harboring V27A, Q38R mutations in beta lactamase CTX-3 by broth microdilution method. It counts as functional.
Assay [24] deals with Escherichia coli. Description: Antimicrobial activity against Escherichia coli MI1443 harboring V27A, Q38R, N106S and D240G mutations in beta lactamase CTX-M-3 by E-test. It is filed as functional. An outline of the steps: as §1
The subject of assay [25] is Escherichia coli. The assay is described as follows: Antimicrobial activity against Escherichia coli MI1443 harboring A77V and P167S mutations in beta lactamase CTX-M-10 by E-test. It is filed as functional. An outline of the steps: as §1
Assay [26] relates to Escherichia coli. Description: Antimicrobial activity against Escherichia coli MI1443 harboring V27A, Q38R, A77V and D240G mutations in beta lactamase CTX-M-3 by E-test. It is filed as functional. An outline of the steps: as §1

A word on the MIC: it is the lowest concentration found to suppress growth. The low end stands for inhibition by little substance, the high end for a need for much substance. Turning to `CO/N=C(\C(=O)N[C@@H]1C(=O)N2C(C(=O)[O-])=C(C[N+]3(C)CCCC3)CS[C@H]12)c1csc(N)n1` [CEFEPIME], the MIC in the assay on Escherichia coli [1] was determined as 1 µg/mL (≈ 2.08 µM); in the assay with Escherichia coli [2], 1 µg/mL (≈ 2.08 µM); against Escherichia coli [3], 1.5 µg/mL (≈ 3.12 µM); with Escherichia coli [4] it was 32 µg/mL (≈ 66.6 µM); in the assay with Escherichia coli [5], 1.5 µg/mL (≈ 3.12 µM); with Escherichia coli [6] it was 1 µg/mL (≈ 2.08 µM). Besides, the MIC worked out at 4 µg/mL (≈ 8.32 µM) against Escherichia coli [7]; 4 µg/mL (≈ 8.32 µM) in the assay on Escherichia coli [8]; 0.5 µg/mL (≈ 1.04 µM) with Escherichia coli [9]; 4 µg/mL (≈ 8.32 µM) against Escherichia coli [10]; 0.5 µg/mL (≈ 1.04 µM) against Escherichia coli [11]; 128 µg/mL (≈ 266 µM) against Escherichia coli [12]. Moreover, the MIC is 4 µg/mL (≈ 8.32 µM) with Escherichia coli [13]; 1.5 µg/mL (≈ 3.12 µM) against Escherichia coli [14]; 32 µg/mL (≈ 66.6 µM) in the assay on Escherichia coli [15]; 128 µg/mL (≈ 266 µM) against Escherichia coli [16]; 4 µg/mL (≈ 8.32 µM) in the assay with Escherichia coli [17]; 32 µg/mL (≈ 66.6 µM) against Escherichia coli [18]. The MIC in the assay with Escherichia coli [19] is 0.25 µg/mL (≈ 0.52 µM); in the assay with Escherichia coli [20] it was 32 µg/mL (≈ 66.6 µM); with Escherichia coli [21], 1 µg/mL (≈ 2.08 µM); with Escherichia coli [22] it was less than 0.25 µg/mL; in the assay on Escherichia coli [23] it was 32 µg/mL (≈ 66.6 µM); against Escherichia coli [24], 8 µg/mL (≈ 16.6 µM). The MIC in the assay on Escherichia coli [25] came to 1 µg/mL (≈ 2.08 µM); against Escherichia coli [26], 4 µg/mL (≈ 8.32 µM).

As to `CO/N=C(\C(=O)N[C@@H]1C(=O)N2C(C(=O)O)=C(COC(C)=O)CS[C@H]12)c1csc(N)n1` [CEFOTAXIME], the MIC in the assay with Escherichia coli [1] is 128 µg/mL (≈ 281 µM); with Escherichia coli [2], 2 µg/mL (≈ 4.39 µM); against Escherichia coli [3], 128 µg/mL (≈ 281 µM); against Escherichia coli [4], 256 µg/mL (≈ 562 µM); in the assay with Escherichia coli [5], 3 µg/mL (≈ 6.59 µM); against Escherichia coli [6] it was 1 µg/mL (≈ 2.2 µM). In addition, the MIC against Escherichia coli [7] was 64 µg/mL (≈ 141 µM); with Escherichia coli [8], 16 µg/mL (≈ 35.1 µM); against Escherichia coli [9] it was 1.5 µg/mL (≈ 3.29 µM); with Escherichia coli [10] it was no less than 256 µg/mL; in the assay with Escherichia coli [11] it was 1 µg/mL (≈ 2.2 µM); in the assay on Escherichia coli [12] it was no less than 256 µg/mL. The MIC was 256 µg/mL (≈ 562 µM) against Escherichia coli [13]; 3 µg/mL (≈ 6.59 µM) against Escherichia coli [14]; no less than 256 µg/mL with Escherichia coli [15]; no less than 256 µg/mL with Escherichia coli [16]; 16 µg/mL (≈ 35.1 µM) against Escherichia coli [17]; 256 µg/mL (≈ 562 µM) against Escherichia coli [18]. In addition, the MIC against Escherichia coli [19] was 4 µg/mL (≈ 8.78 µM); in the assay on Escherichia coli [20] it was 256 µg/mL (≈ 562 µM); in the assay with Escherichia coli [21], 2 µg/mL (≈ 4.39 µM); in the assay with Escherichia coli [22] it was 4 µg/mL (≈ 8.78 µM); against Escherichia coli [23], 256 µg/mL (≈ 562 µM); against Escherichia coli [24] it was no less than 256 µg/mL. The MIC with Escherichia coli [25] was 4 µg/mL (≈ 8.78 µM); in the assay on Escherichia coli [26] it was no less than 256 µg/mL.

On to `CC(C)(O/N=C(\C(=O)N[C@@H]1C(=O)N2C(C(=O)[O-])=C(C[n+]3ccccc3)CS[C@H]12)c1csc(N)n1)C(=O)O` [CEFTAZIDIME], for which the MIC came out at 2 µg/mL (≈ 3.66 µM) in the assay with Escherichia coli [1]; 16 µg/mL (≈ 29.3 µM) in the assay with Escherichia coli [2]; 1 µg/mL (≈ 1.83 µM) against Escherichia coli [3]; 1 µg/mL (≈ 1.83 µM) with Escherichia coli [4]; 0.5 µg/mL (≈ 0.915 µM) against Escherichia coli [5]; 32 µg/mL (≈ 58.5 µM) against Escherichia coli [6]. In addition, the MIC in the assay with Escherichia coli [7] turned out to be 2 µg/mL (≈ 3.66 µM); with Escherichia coli [8], 256 µg/mL (≈ 468 µM); in the assay with Escherichia coli [9] it was 8 µg/mL (≈ 14.6 µM); against Escherichia coli [10], 16 µg/mL (≈ 29.3 µM); in the assay with Escherichia coli [11], 32 µg/mL (≈ 58.5 µM); against Escherichia coli [12], 4 µg/mL (≈ 7.32 µM). Further, the MIC in the assay on Escherichia coli [13] was found to be 2 µg/mL (≈ 3.66 µM); in the assay with Escherichia coli [14], 32 µg/mL (≈ 58.5 µM); in the assay on Escherichia coli [15], 8 µg/mL (≈ 14.6 µM); with Escherichia coli [16], 8 µg/mL (≈ 14.6 µM); with Escherichia coli [17], 256 µg/mL (≈ 468 µM); with Escherichia coli [18] it was 1 µg/mL (≈ 1.83 µM). In addition, the minimal inhibitory concentration (MIC) turned out to be 32 µg/mL (≈ 58.5 µM) against Escherichia coli [19]; 1 µg/mL (≈ 1.83 µM) against Escherichia coli [20]; 0.5 µg/mL (≈ 0.915 µM) in the assay with Escherichia coli [21]; 4 µg/mL (≈ 7.32 µM) in the assay on Escherichia coli [22]; 1 µg/mL (≈ 1.83 µM) in the assay with Escherichia coli [23]; 2 µg/mL (≈ 3.66 µM) in the assay on Escherichia coli [24]. Further, the MIC came out at 64 µg/mL (≈ 117 µM) with Escherichia coli [25] and 2 µg/mL (≈ 3.66 µM) with Escherichia coli [26].

As to `CO/N=C(\C(=O)N[C@@H]1C(=O)N2C(C(=O)O)=C(COC(N)=O)CS[C@H]12)c1ccco1` [CEFUROXIME], the MIC in the assay with Escherichia coli [6] is 32 µg/mL (≈ 75.4 µM); in the assay with Escherichia coli [11] it was 128 µg/mL (≈ 302 µM); against Escherichia coli [18], no less than 256 µg/mL; in the assay on Escherichia coli [19], 64 µg/mL (≈ 151 µM); against Escherichia coli [20], no less than 256 µg/mL; against Escherichia coli [25], 64 µg/mL (≈ 151 µM).
